Published values pooled from the literature.
Lines come from different studies, so protocols differ.
Target: Dual specificity tyrosine-phosphorylation-regulated kinase 1B (DYRK1B, Homo sapiens, UniProt Q9Y463)
Method: competition with immobilised ligand

| Compound | test | conditions | remaining binding |
| --- | --- | --- | --- |
| CC(C)(C)c1ccc(-c2nc(CBr)nn2-c2cccc(O)c2)cc1 | cell-free assay | 10 µM | 78% |
| O=C(Nc1c[nH]nc1C(=O)NC1CCNCC1)c1cc(F)cc(F)c1 | binding | 1 µM | 100% |
| c1cncc(-c2cccc(Nc3nccc(NC4CCCCC4)n3)c2)c1 | binding | 10 µM | 38% |
| O=C(c1ccc(Nc2ncc(Cl)c(-c3ccc(Cl)s3)n2)cc1)N1CCC(N2CCCC2)CC1 | binding | 1 µM | 33% |
| CCC(=O)N[C@@H]1CC[C@H](C(=O)N(C)c2ccc(-c3nc4ccccc4o3)cc2)C1 | cell-free assay | 1 µM | 36% |
| O=C(NCCCN1CCOCC1)c1ccc(Nc2ncc(Cl)c(-c3ccc(Cl)s3)n2)cc1 | binding | 1 µM | 13% |
| Nc1c(C(=O)NCc2ccc(C(=O)NCCCC3CCCCC3)cc2)cnn1-c1ccccc1 | cell-free assay | 0.1 µM | 100% |
| COc1ncc2cc3ccccc3nc2c1C#N | cell-free assay | 5 µM | 81% |
| Cc1c[nH]c2nccc(Oc3c(F)cc(Nc4cc(Cl)nc(N)n4)cc3F)c12 | cell-free assay | 0.1 µM | 100% |
| COc1cnc(Nc2cccc(S(N)(=O)=O)c2)nc1N1CCN(c2ccccc2)CC1 | binding | 1 µM | 100% |
| CN(C)c1ncnc(-c2ccc3nc(Nc4cc(CN5CCN(C(=O)CC(F)(F)F)CC5)ccn4)[nH]c3c2)c1Cl | cell-free assay | 1 µM | 100% |
| C[C@@H](c1ccc(-n2cnc3c(N)ncnc32)cc1)N1CCc2nn(C)c(Cc3ccccc3)c2C1=O | binding | 0.1 µM | 91% |
| C=CC(=O)N1CCC(C(=O)NCC(=O)N2CCN(c3nc(-c4cnc(N)nc4C(F)F)nc(N4CCOCC4)n3)CC2)CC1 | binding | 1 µM | 98% |
| O=C(NCCCN1CCOCC1)c1ccc(Nc2nccc(-c3cc4ccccc4s3)n2)cc1 | binding | 1 µM | 92% |
| COc1ccc2c(c1)O[C@H](c1ccc(OC)c(OC)c1)C[C@@H]2NC(=O)C1(c2ccc3c(c2)OC(F)(F)O3)CC1 | cell-free assay | 1 µM | 91% |
